Data set [1] deals with T1, Prostacyclin receptor (Homo sapiens, UniProt P43119). Description: Antagonist activity at human IP receptor in HEL 92.1.7 cells assessed as inhibition of iloprost-induced cAMP production. Format: functional, cell-based. The gist of the method: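 HEL 92.1.7 cells cultured in RPMI with 10% FBS, 10 mM Hepes, 1 mM sodium pyruvate, penicillin/streptomycin. 5000 cells preincubated 15 min at 37 °C with compound in 5 mM Hepes, 0.05% BSA buffer. Stimulated with 0.01 μM iloprost for 15 min at 37 °C. cAMP read by LANCE TR-FRET kit. Data normalized to max/min controls; IC50 from curve fit.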
T1 sequence (P43119 whole entry): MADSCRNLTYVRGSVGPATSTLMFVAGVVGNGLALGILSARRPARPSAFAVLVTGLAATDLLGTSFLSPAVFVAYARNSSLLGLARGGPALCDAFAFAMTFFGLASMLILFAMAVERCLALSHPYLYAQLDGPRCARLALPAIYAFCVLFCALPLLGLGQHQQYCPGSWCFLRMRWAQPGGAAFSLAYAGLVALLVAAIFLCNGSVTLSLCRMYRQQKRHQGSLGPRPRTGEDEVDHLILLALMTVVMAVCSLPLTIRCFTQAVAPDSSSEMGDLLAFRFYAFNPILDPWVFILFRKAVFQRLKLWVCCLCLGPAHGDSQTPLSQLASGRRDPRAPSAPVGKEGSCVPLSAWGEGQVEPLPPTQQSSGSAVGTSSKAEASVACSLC
Background: Changes in cAMP serve as a functional read-out for many G protein-coupled receptors.

In data set [2] the target is T1, Prostacyclin receptor. Description: Displacement of [3H]iloprost from IP receptor in human platelet membrane. Format: cell membranes. The gist of the method: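 Filter binding with 0.01 μM [3H]-iloprost and 50 μg human platelet membranes. Incubated 1 h at room temperature in 20 mM Hepes, 5 mM MgCl2, pH 7.4, with or without compound. Compound serially diluted in DMSO, final DMSO 1–10%. Filtered, washed twice with PBS, counted by scintillation.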

Data set [3] addresses Prostaglandin E2 receptor EP4 subtype (Homo sapiens, UniProt P35408). In words: Inhibition of human recombinant EP4 receptor expressed in 293EBNA cells. Format: cell-based.
Data set [4] in a line: Apparent permeability across Caco-2 cells. Format: ADME, cell-based. The conditions noted are these: human. (Caco-2 monolayers are a common model of the intestinal barrier.)
Data set [5] addresses Prostaglandin E2 receptor EP2 subtype (Homo sapiens, UniProt P43116). In words: Inhibition of human recombinant EP2 receptor expressed in 293EBNA cells. Format: cell-based.
In the next data set the target is Cytochrome P450 3A4 (Homo sapiens, UniProt P08684). Description: Inhibition of CYP3A4. Format: ADME.
Sequence of Cytochrome P450 3A4 (P08684 whole entry): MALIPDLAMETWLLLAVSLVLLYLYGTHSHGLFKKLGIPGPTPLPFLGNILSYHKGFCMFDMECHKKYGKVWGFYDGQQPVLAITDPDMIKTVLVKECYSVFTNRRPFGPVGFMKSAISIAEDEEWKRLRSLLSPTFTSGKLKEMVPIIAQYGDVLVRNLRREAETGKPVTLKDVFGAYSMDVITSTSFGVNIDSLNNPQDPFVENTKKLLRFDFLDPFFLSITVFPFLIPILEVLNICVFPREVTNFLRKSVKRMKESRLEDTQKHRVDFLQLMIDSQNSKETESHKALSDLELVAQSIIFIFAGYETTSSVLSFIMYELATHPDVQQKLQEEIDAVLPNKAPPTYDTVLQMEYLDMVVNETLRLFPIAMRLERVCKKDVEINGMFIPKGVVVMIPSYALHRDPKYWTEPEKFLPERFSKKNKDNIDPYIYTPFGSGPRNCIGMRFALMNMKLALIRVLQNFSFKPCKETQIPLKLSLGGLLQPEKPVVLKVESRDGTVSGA
The nature of data set [6]: Metabolic stability in rat liver microsome after 30 mins. Format: ADME. Conditions: liver microsomes, read-out: Stability. In short, it runs like this: (§1)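 Human or rat liver microsomes, […], incubated 30 min with compound; percent parent remaining.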
For orientation: Liver microsomes are a subcellular fraction often used to study metabolism.

Data set [7] in a line: Metabolic stability in human liver microsomes after 30 mins. Format: ADME, Microsome. Conditions: read-out: Stability. The gist of the method: as §1
The next data set concerns the target Cytochrome P450 2D6 (Homo sapiens, UniProt P10635). Description: Inhibition of CYP2D6. Format: ADME.
For the next data set, the target named is Cytochrome P450 2C19 (Homo sapiens, UniProt P33261). In words: Inhibition of CYP2C19. Format: ADME.
Sequence of Cytochrome P450 2C19 (P33261 whole entry): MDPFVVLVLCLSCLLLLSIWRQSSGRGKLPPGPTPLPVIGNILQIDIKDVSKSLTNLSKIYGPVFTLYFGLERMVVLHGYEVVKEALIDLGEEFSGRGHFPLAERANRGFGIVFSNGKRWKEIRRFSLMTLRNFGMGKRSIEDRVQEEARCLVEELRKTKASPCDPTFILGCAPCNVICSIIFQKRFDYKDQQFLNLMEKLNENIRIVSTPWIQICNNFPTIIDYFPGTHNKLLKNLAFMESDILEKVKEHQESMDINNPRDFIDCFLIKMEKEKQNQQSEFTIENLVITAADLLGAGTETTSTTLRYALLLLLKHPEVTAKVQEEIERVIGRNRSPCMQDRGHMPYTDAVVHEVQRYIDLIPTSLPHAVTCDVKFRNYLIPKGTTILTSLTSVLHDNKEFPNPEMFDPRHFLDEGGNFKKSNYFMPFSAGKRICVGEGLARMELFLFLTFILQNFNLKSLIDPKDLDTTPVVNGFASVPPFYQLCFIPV
In a further data set the target is Cytochrome P450 2C9 (Homo sapiens, UniProt P11712). In words: Inhibition of CYP2C9. Format: ADME.
Sequence of Cytochrome P450 2C9 (P11712 whole entry): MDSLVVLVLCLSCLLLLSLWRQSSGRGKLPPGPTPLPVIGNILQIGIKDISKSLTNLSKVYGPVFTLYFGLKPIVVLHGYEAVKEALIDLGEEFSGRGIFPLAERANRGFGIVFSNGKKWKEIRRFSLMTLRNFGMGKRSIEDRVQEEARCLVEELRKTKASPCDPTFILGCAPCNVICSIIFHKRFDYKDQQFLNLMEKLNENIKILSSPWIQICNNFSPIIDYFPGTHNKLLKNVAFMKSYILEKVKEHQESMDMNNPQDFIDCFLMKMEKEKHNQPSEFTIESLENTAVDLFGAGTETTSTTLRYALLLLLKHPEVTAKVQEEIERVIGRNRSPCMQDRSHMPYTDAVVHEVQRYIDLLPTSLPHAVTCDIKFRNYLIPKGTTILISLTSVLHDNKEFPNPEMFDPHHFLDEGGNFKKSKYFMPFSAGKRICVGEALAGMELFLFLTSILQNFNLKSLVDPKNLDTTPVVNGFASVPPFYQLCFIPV
The target of another data set is hERG (KCNH2) (Homo sapiens, UniProt Q12809). In words: Inhibition of hERG at 20 uM by rubidium efflux assay. Format: toxicity.
Sequence of hERG (KCNH2) (Q12809 whole entry): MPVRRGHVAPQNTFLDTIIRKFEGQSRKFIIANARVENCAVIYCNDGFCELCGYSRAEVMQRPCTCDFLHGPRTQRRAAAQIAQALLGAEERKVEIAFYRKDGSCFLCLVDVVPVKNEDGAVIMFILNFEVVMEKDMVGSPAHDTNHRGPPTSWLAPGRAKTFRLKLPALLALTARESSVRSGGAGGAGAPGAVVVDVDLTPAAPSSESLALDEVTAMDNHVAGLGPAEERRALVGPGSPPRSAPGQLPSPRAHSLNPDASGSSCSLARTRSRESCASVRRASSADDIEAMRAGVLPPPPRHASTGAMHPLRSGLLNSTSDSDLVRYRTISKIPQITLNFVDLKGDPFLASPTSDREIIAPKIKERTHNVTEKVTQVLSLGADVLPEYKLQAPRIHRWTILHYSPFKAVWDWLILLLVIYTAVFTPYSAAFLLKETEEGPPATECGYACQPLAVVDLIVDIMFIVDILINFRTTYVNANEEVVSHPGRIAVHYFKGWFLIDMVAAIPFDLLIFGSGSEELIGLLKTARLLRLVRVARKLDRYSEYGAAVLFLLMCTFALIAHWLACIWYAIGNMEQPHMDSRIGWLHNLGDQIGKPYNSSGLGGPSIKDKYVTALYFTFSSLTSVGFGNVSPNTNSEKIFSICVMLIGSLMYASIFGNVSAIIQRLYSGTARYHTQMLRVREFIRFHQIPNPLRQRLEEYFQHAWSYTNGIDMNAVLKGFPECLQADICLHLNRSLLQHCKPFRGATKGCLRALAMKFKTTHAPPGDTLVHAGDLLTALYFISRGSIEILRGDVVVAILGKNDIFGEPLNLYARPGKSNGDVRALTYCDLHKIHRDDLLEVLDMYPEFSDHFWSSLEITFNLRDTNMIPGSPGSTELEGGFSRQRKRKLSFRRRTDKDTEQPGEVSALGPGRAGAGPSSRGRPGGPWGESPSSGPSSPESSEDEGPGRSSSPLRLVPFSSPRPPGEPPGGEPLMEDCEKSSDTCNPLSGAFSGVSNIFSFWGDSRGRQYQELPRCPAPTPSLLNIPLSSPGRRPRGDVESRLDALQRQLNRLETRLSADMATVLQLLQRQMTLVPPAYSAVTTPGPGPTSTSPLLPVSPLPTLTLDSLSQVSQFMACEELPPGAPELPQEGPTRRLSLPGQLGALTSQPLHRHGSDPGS
The target of the next data set is T2, Cytochrome P450 1A2 (Homo sapiens, UniProt P05177).
T2 sequence (P05177 whole entry): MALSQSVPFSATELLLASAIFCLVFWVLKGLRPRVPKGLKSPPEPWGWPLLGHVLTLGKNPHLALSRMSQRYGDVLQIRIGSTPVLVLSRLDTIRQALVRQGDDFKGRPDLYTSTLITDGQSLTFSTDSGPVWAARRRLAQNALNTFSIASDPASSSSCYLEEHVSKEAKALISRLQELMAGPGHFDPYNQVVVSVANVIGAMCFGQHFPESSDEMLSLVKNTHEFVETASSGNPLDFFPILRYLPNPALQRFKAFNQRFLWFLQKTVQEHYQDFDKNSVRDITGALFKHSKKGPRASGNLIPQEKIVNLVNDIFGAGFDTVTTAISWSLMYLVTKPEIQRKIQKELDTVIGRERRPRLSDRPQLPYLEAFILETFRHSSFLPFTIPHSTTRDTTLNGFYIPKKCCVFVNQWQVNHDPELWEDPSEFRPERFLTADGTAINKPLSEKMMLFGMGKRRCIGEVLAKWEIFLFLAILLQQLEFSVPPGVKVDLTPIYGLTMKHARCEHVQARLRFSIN
Description: Inhibition of CYP1A2. Format: ADME.

pIC50: −log10 of the molar value.

Sequence of Prostaglandin E2 receptor EP2 subtype (P43116 whole entry): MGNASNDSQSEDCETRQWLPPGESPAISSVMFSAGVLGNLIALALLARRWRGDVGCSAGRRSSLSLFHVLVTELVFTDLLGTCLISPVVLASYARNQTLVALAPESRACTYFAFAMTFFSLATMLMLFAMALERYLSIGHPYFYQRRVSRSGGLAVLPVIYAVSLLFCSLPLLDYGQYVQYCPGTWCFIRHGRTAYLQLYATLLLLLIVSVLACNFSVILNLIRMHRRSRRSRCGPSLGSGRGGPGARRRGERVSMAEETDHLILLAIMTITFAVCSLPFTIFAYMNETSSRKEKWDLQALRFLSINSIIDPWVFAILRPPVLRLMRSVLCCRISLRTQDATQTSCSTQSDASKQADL
Sequence of Cytochrome P450 2D6 (P10635 whole entry): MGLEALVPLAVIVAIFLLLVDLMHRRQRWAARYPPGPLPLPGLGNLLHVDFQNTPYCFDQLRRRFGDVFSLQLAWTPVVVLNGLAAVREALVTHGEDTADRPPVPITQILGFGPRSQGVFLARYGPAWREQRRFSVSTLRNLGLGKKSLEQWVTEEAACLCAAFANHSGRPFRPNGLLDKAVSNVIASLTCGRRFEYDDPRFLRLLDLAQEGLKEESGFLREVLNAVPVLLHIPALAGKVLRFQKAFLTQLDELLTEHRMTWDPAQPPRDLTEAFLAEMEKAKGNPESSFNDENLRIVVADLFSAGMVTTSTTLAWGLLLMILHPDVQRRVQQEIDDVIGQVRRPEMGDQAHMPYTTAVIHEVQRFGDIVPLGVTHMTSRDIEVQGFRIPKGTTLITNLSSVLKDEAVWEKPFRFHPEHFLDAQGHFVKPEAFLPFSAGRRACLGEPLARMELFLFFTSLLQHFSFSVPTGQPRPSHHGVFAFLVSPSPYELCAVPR
Sequence of Prostaglandin E2 receptor EP4 subtype (P35408 whole entry): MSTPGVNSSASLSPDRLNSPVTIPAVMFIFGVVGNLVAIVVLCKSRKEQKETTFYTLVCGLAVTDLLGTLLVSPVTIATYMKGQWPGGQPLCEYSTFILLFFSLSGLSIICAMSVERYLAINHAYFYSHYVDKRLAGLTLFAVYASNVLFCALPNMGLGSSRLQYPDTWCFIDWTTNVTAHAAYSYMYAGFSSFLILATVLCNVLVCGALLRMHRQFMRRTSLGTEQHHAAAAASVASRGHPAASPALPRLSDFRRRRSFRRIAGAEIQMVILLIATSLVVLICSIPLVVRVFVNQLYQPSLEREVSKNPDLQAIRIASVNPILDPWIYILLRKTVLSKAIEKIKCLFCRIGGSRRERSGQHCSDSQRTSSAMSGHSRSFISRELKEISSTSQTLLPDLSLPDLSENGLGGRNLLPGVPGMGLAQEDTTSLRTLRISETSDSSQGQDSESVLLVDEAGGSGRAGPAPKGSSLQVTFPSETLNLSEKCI

As for `CC(=O)Nc1cccc(-c2ccc(Cc3ocnc3C(=O)NC(C)c3ccccc3)cc2)c1` (racemic), the figures for the pIC50 at Prostacyclin receptor [1] and at Prostacyclin receptor [2] were 6.56 and 5.91, respectively.

For `CC(=O)Nc1cccc(-c2ccc(Cc3ocnc3C(=O)NC[C@@H](C)c3ccccc3)cc2)c1`, the pIC50 (usually −log10 of the IC50, conventionally taken in molar units) at Prostacyclin receptor [1] is 6.53; at Prostacyclin receptor [2], 6.04.

Take `CC(=O)Nc1cccc(-c2ccc(Cc3ocnc3C(=O)NCCc3ccccn3)cc2)c1`: the results for the pIC50 at Prostacyclin receptor [1] and at Prostacyclin receptor [2] were 6.00 and 5.12, respectively.

On to `CC(=O)Nc1cccc(-c2ccc(Cc3ocnc3C(=O)N[C@@H](Cc3ccccc3)C(=O)O)cc2)c1`, for which the pIC50 in [3] was 4.62; at Prostacyclin receptor [1] it was 7.80; in data set [5], 4.49; at Cytochrome P450 3A4 it was below 4.70; against Cytochrome P450 2D6, below 4.70; against Cytochrome P450 2C19, below 4.70. Besides, the pIC50 was 5.29 against Cytochrome P450 2C9, 6.32 on Prostacyclin receptor [2] and below 4.70 against Cytochrome P450 1A2. In addition, the Papp (commonly a coefficient for how fast a substance crosses the barrier) in data set [4] was 5.5 ×10⁻⁶ cm/s. Further, the remaining at 0.5 h in data set [6] was 91%; in data set [7] it was 100%. In addition, at hERG (KCNH2), testing at 20 µM gave an inhibition of 5%.

In the case of `CC(=O)Nc1cccc(-c2ccc(Cc3ocnc3C(=O)Nc3ccccc3)cc2)c1`, the pIC50 is 6.08 on Prostacyclin receptor [1] and 5.46 on Prostacyclin receptor [2].

As to `CC(=O)Nc1cccc(-c2ccc(Cc3ocnc3C(=O)NCCc3ccncc3)cc2)c1`, the figures for the pIC50 at Prostacyclin receptor [1] and on Prostacyclin receptor [2] were 6.32 and 5.33, respectively.

As for `CNC(=O)c1ncoc1Cc1ccc(-c2cccc(NC(C)=O)c2)cc1`, the figures for the pIC50 on Prostacyclin receptor [1] and on Prostacyclin receptor [2] were 5.48 and 4.91, respectively.

Take `CC(=O)Nc1cccc(-c2ccc(Cc3ocnc3C(=O)N(C)C)cc2)c1`: the pIC50 at Prostacyclin receptor [1] is 5.45; on Prostacyclin receptor [2], 4.91.

For the compound `CC(=O)Nc1cccc(-c2ccc(Cc3ocnc3C(=O)NCc3ccccc3)cc2)c1`, the values for the pIC50 at Prostacyclin receptor [1] and at Prostacyclin receptor [2] were 7.18 and 6.25, respectively. For the same compound, the remaining at 0.5 h in data set [6] stood at 33%; in data set [7], 63%.

As for `CC(=O)Nc1cccc(-c2ccc(Cc3ocnc3C(=O)N[C@H](Cc3ccccc3)C(=O)O)cc2)c1`, the pIC50 at Prostacyclin receptor [1] is 6.08; at Prostacyclin receptor [2] it was 5.38.

Take `CC(=O)Nc1cccc(-c2ccc(Cc3ocnc3C(=O)NCCc3ccccc3)cc2)c1`: the pIC50 on Prostacyclin receptor [1] was 6.86; on Prostacyclin receptor [2], 6.14.

In the case of `CC(=O)Nc1cccc(-c2ccc(Cc3ocnc3C(=O)N[C@H]3C[C@@H]3c3ccccc3)cc2)c1`, the values for the pIC50 at Prostacyclin receptor [1] and at Prostacyclin receptor [2] were 6.45 and 6.48, respectively.

Regarding `CC(=O)Nc1cccc(-c2ccc(Cc3ocnc3C(=O)N(C)CCc3ccccc3)cc2)c1`, the results for the pIC50 at Prostacyclin receptor [1] and on Prostacyclin receptor [2] were 5.67 and 5.15, respectively.

The compound `CC(=O)Nc1cccc(-c2ccc(Cc3ocnc3C(=O)NCC(C)c3ccccc3)cc2)c1` (racemic) gave a pIC50 at Prostacyclin receptor [2] of 7.11.

Turning to `CC(=O)Nc1cccc(-c2ccc(Cc3ocnc3C(=O)NCCN(C)C)cc2)c1`, the negative-log IC50 (pIC50) on Prostacyclin receptor [1] is 5.48; on Prostacyclin receptor [2], 4.47.

Turning to `CC(=O)Nc1cccc(-c2ccc(Cc3ocnc3C(=O)NC[C@H](C)c3ccccc3)cc2)c1`, the pIC50 was 7.29 at Prostacyclin receptor [1] and 7.28 at Prostacyclin receptor [2]. The remaining at 0.5 h in [6] was determined as 11%; in data set [7], 12%.

For the compound `CC(=O)Nc1cccc(-c2ccc(Cc3ocnc3C(=O)NCCc3cccnc3)cc2)c1`, the negative logarithm of the IC50 (pIC50) at Prostacyclin receptor [1] was 6.13; at Prostacyclin receptor [2], 5.31.

These data come from ChEMBL document CHEMBL1148848, “Discovery and preliminary evaluation of 5-(4-phenylbenzyl)oxazole-4-carboxamides as prostacyclin receptor antagonists” (Bioorg Med Chem Lett, 2007).
